Laboratory results taken from ChEMBL document CHEMBL1128250, “Structure-activity studies of 2,3,4,4a,5,9b-hexahydroindeno[1,2-c]pyridines as antispermatogenic agents for male contraception” (1995).
Where “and” joins values, the source holds several entries; their conditions need not be identical. Equal entries are not always repeated.

Key:
Mus musculus [1] = assay: Tested for its effect on mouse testes weight 3 days after single oral dose (30 mg/kg); assay type: functional, Testis
Method in brief: (§1)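 CD-1 outbred Swiss albino male mice, 5 per dose, single gavage on day 0 at 10 mL/kg. Vehicle was 0.15 M acetate buffer pH 5, ethanol/Tween-20/water (3:7:90), or 1% Tween-20 in water. CO2 euthanasia 72 h later. Testes weighed and histologically scored (spermatogenic index 0–6). Values are % reduction versus the assay's vehicle control. Positive control was 30 mg/kg of the parent compound. Significance by Dunnett's one-tailed t-test, p < 0.05.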

Mus musculus [2] = assay: Tested for its effect on spermatogenic index 3 days after single oral dose (30 mg/kg) in mice; assay type: functional; method in brief: as §1
Mus musculus [3] = assay: Tested for its effect on testes weight 3 days after single sub cutaneous dose (30 mg/kg); assay type: functional, Testis
Method in brief: (§2)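 Single subcutaneous injection, 10 mL/kg, to male CD-1 mice (5 per dose) in ethanol/Tween-20/water (3:7:90, v/v/v) on day 0. Mice were killed at 72 h; testes were weighed and histology scored for spermatogenic index (0–6). Results are % reduction from the vehicle control, with a 30 mg/kg positive control group. Dunnett's one-tailed t-test.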

Mus musculus [4] = assay: Tested for its effect on spermatogenic index 3 days after single oral dose (90 mg/kg),; assay type: functional; method in brief: as §1
Mus musculus [5] = assay: Tested for its effect on testes weight 3 days after single oral dose (10 mg/kg); assay type: functional, Testis; method in brief: as §1
Mus musculus [6] = assay: Tested for its effect on testes weight 3 days after single oral dose (30 mg/kg); assay type: functional, Testis; method in brief: as §1
Mus musculus [7] = assay: Tested for its effect on spermatogenic index 3 days after single oral dose (30 mg/kg); assay type: functional; method in brief: as §1
Mus musculus [8] = assay: Tested for its effect on testes weight of male CD-1 mice when dosed with 7.5 mg/kg (Dunnett's one-tailed t-test, p<0.05); assay type: functional, Testis
Method in brief: (§3)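 Male CD-1 mice gavaged daily for 35 days in 1% Tween-20 in water at 10 mL/kg. Half of each group was killed 7 days after the last dose; testes were weighed and sectioned for histology. Spermatogenic index was scored 0–6 from the cell types and late spermatids per tubule. Mean ± SEM; Dunnett's one-tailed t-test versus control.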

Mus musculus [9] = assay: Tested for its effect on spermatogenic index 3 days after single oral dose (3 mg/kg); assay type: functional
Method in brief: (§4)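 Male CD-1 (ICR) mice, 7 weeks old on arrival, 5 per dose, single gavage of 10 mL/kg on day 0. Vehicle was 0.15 M acetate buffer pH 5, ethanol/Tween-20/water 3:7:90, or 1% Tween-20. Mice were killed with CO2 at 72 h and testes weighed and scored for spermatogenic index (0–6 scale). Results are % reduction versus the vehicle control. Dunnett's one-tailed t-test.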

Mus musculus [10] = assay: Tested for its effect on spermatogenic index 3 days after single oral dose (90 mg/kg); assay type: functional; method in brief: as §1
Mus musculus [11] = assay: Tested for its effect on spermatogenic index 3 days after single sub cutaneous dose (10 mg/kg); assay type: functional; method in brief: as §2
Mus musculus [12] = assay: Tested for its effect on testes weight of male CD-1 mice when dosed with 15 mg/kg (Dunnett's one-tailed t-test, p<0.05); assay type: functional, Testis; method in brief: as §3
Mus musculus [13] = assay: Tested for its effect on pregnancy index of male CD-1 mice when dosed with 7.5 mg/kg (Dunnett's one-tailed t-test, p<0.05); assay type: functional
Method in brief: (§5)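 Male CD-1 mice (8–10/group) gavaged daily for 35 days, vehicle 1% Tween-20 in water, 10 mL/kg. From the day after the last dose, each male was housed with two females for up to 5 days, with vaginal copulatory plugs checked each morning. Pregnancy index is litters born per number of females.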

Mus musculus [14] = assay: Tested for its effect on testes weight 3 days after single sub cutaneous dose (3 mg/kg); assay type: functional, Testis; method in brief: as §2
Mus musculus [15] = assay: Tested for its effect on testes weight of male CD-1 mice when dosed with 3.75 mg/kg Data are means +/-standard error of the mean (n=4).; assay type: functional, Testis; method in brief: as §3
Mus musculus [16] = assay: Tested for its effect on spermatogenic index of male CD-1 mice when dosed with 7.5 mg/kg (Dunnett's one-tailed t-test, p<0.05); assay type: functional; method in brief: as §3
Mus musculus [17] = assay: Tested for its effect on testes weight 3 days after single sub cutaneous (10 mg/kg); assay type: functional, Testis; method in brief: as §2
Mus musculus [18] = assay: Tested for its effect on pregnancy index of male CD-1 mice when dosed with 15 mg/kg (Dunnett's one-tailed t-test, p<0.05); assay type: functional; method in brief: as §5
Mus musculus [19] = assay: Tested for its effect on pregnancy index of male CD-1 mice when dosed with 3.75 mg/kg Data are means +/-standard error of the mean (n=4).; assay type: functional; method in brief: as §5
Mus musculus [20] = assay: Tested for its effect on spermatogenic index of male CD-1 mice when dosed with 3.75 mg/kg Data are means +/-standard error of the mean (n=4).; assay type: functional; method in brief: as §3
Mus musculus [21] = assay: Tested for its effect on spermatogenic index 3 days after single oral dose (10 mg/kg); assay type: functional; method in brief: as §4
Mus musculus [22] = assay: Tested for its effect on spermatogenic index of male CD-1 mice when dosed with 15 mg/kg (Dunnett's one-tailed t-test, p<0.05); assay type: functional; method in brief: as §3
Mus musculus [23] = assay: tested for its effect on testes weight 3 days after single oral dose (30 mg/kg); assay type: functional, Testis
Method in brief: (§6)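 Male CD-1 (ICR)BR outbred Swiss albino mice, 5/dose, given one oral gavage dose (10 mL/kg) on day 0 in 0.15 M acetate buffer pH 5, ethanol/Tween-20/water (3:7:90), or 1% Tween-20 in water; vehicle and positive-control groups in each assay. Killed by CO2 72 h later; testes weighed. Expressed as % reduction versus vehicle control; Dunnett's one-tailed t-test.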

Mus musculus [24] = assay: tested for its effect on testes weight 3 days after single oral dose (90 mg/kg); assay type: functional, Testis; method in brief: as §6
Mus musculus [25] = assay: tested for its effect on spermatogenic index 3 days after single oral dose (30 mg/kg); assay type: functional
Method in brief: (§7)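 Male CD-1 (ICR)BR outbred Swiss albino mice, 5/dose, single oral gavage dose (10 mL/kg) on day 0 in acetate buffer pH 5 or Tween-20-based vehicle; killed 72 h later. Testis cross-sections scored histologically on a 0–6 spermatogenic index (Sertoli only to >100 late spermatids/tubule). Reported as % reduction versus vehicle control; Dunnett's one-tailed t-test.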

Mus musculus [26] = assay: Tested for its effect on spermatogenic index 3 days after single oral dose (10 mg/kg),; assay type: functional; method in brief: as §1
Mus musculus [27] = assay: tested for its effect on spermatogenic index 3 days after single oral dose (90 mg/kg); assay type: functional; method in brief: as §7
Mus musculus [28] = assay: Tested for its effect on mouse testes weight 3 days after single oral dose (3 mg/kg); assay type: functional, Testis; method in brief: as §1
Mus musculus [29] = assay: Tested for its effect on spermatogenic index 3 days after single oral dose (10 mg/kg) in mice; assay type: functional; method in brief: as §1
Mus musculus [30] = assay: Tested for its effect on spermatogenic index 3 days after single oral dose (3 mg/kg) in mice; assay type: functional; method in brief: as §1
Mus musculus [31] = assay: Tested for its effect on spermatogenic index 3 days after single oral dose (90 mg/kg) in mice; assay type: functional; method in brief: as §1
Mus musculus [32] = assay: Tested for its effect on mouse testes weight 3 days after single oral dose (10 mg/kg); assay type: functional, Testis; method in brief: as §1
Mus musculus [33] = assay: Tested for its effect on mouse testes weight 3 days after single oral dose (90 mg/kg); assay type: functional, Testis; method in brief: as §1

Cc1ccc([C@H]2c3cc(C)ccc3[C@H]3CN(C)CC[C@@H]23)cc1.Cl
Reduction (Mus musculus [1]): 12% | Reduction (Mus musculus [2]): 7%

CCN1CC[C@H]2[C@H](c3ccc(C(=O)OC)cc3)c3cc(C)ccc3[C@H]2C1.Cl
Reduction (Mus musculus [3]): 19% | Reduction (Mus musculus [4]): -5% | Reduction (Mus musculus [5]): 17% | Reduction (Mus musculus [6]): 32% and 30% | Reduction (Mus musculus [7]): 57% and 46% and 61% | Testes weight (Mus musculus [8]): 114.7 mg | Reduction (Mus musculus [9]): 5% | Reduction (Mus musculus [10]): 68% | Reduction (Mus musculus [11]): 28% | Testes weight (Mus musculus [12]): 108.94 mg | Pregnancy index (Mus musculus [13]): 2 | Reduction (Mus musculus [14]): 10% | Testes weight (Mus musculus [15]): 219.08 mg | Spermatogenic index (Mus musculus [16]): 3 | Reduction (Mus musculus [17]): 1% | Pregnancy index (Mus musculus [18]): 0 | Pregnancy index (Mus musculus [19]): 16 | Spermatogenic index (Mus musculus [20]): 5.5 | Reduction (Mus musculus [21]): 27% | Spermatogenic index (Mus musculus [22]): 1.6

CCN1CC[C@H]2[C@H](c3ccc(C)cc3C)c3cc(C)ccc3[C@H]2C1.Cl
Reduction (Mus musculus [23]): 6% | Reduction (Mus musculus [5]): 1% | Reduction (Mus musculus [24]): 11% | Reduction (Mus musculus [25]): 3% | Reduction (Mus musculus [26]): 0% | Reduction (Mus musculus [27]): 30%

CCN1CC[C@H]2[C@H](c3ccc(OC)cc3)c3cc(C)ccc3[C@H]2C1.Cl
Reduction (Mus musculus [28]): -7% | Reduction (Mus musculus [29]): -6% | Reduction (Mus musculus [30]): 2% | Reduction (Mus musculus [31]): -5% | Reduction (Mus musculus [32]): -17% | Reduction (Mus musculus [33]): 5%
